Values after ≈ are worked out from the molar mass of the structure shown. Active and inactive are the calls of the source. No cut-off for these calls is given here.
How the values were obtained:
Escherichia coli = test: Antimicrobial activity against Escherichia coli SPA27 upto 100 ug/ml by broth dilution technique; assay type: functional, organism-based
Summary of the method: (§1)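 Broth dilution in Mueller Hinton Broth. Compounds are dissolved in DMSO (never above 1% v/v final) and serially diluted. MIC is the lowest concentration giving complete growth inhibition.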

Haemophilus influenzae = test: Antimicrobial activity against Haemophilus influenzae by broth dilution technique; assay type: functional
Summary of the method: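 Haemophilus Test Medium broth dilution. Compounds in DMSO are added to final dilutions, with DMSO at most 1% v/v. MIC is the lowest concentration completely inhibiting growth.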

Priestia megaterium = test: Antimicrobial activity against Bacillus megaterium by broth dilution technique; assay type: functional; summary of the method: as §1
[1] = tested on: Staphylococcus epidermidis; test: Antimicrobial activity against penicillin-resistant Staphylococcus epidermidis by broth dilution technique; assay type: functional
Summary of the method: (§2)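 Broth dilution in Mueller Hinton Broth with compounds predissolved in DMSO (at most 1% v/v). Final concentrations ranged from 100 to 0.0015, and the inoculum was 5.10⁴ bacteria/mL. Plates were incubated at 37 °C for 24 h. MIC was taken as the lowest concentration giving complete growth inhibition.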

Bacillus subtilis = test: Antimicrobial activity against Bacillus subtilis ATCC 6633 by broth dilution technique; assay type: functional; summary of the method: as §1
Streptococcus agalactiae = test: Antimicrobial activity against Streptococcus agalactiae by broth dilution technique; assay type: functional; summary of the method: as §1
[2] = tested on: Staphylococcus epidermidis; test: Antimicrobial activity against Staphylococcus epidermidis ATCC 12228 by broth dilution technique
Streptococcus pyogenes = test: Antimicrobial activity against Streptococcus pyogenes by broth dilution technique; assay type: functional
Summary of the method: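 Tryptose Phosphate Broth dilution. Compounds are dissolved in DMSO, with DMSO at most 1% v/v final. MIC is taken as the lowest concentration with complete growth inhibition.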

Candida tropicalis = test: Antimicrobial activity against Candida tropicalis ATCC 1369 upto 100 ug/ml by broth dilution technique; assay type: functional, organism-based
Summary of the method: (§3)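 Fungi are tested by Sabouraud Liquid Medium dilution. Compounds are in DMSO, with DMSO at most 1% v/v final. Inoculum is 1×10³ fungi/mL, incubated 48 h at 30 °C. MIC is the lowest concentration completely inhibiting growth. For MFC, 100 µL of clear mixtures is subcultured into 1 mL fresh medium and read after 48 h at 30 °C.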

Staphylococcus aureus [3] = test: Antimicrobial activity against penicillin-resistant Staphylococcus aureus by broth dilution technique; assay type: functional; summary of the method: as §2
[4] = tested on: Staphylococcus haemolyticus; test: Antimicrobial activity against Staphylococcus haemolyticus by broth dilution technique; assay type: functional; summary of the method: as §1
Aspergillus niger = test: Antimicrobial activity against Aspergillus niger ATCC 6275 upto 100 ug/ml by broth dilution technique; assay type: functional, organism-based; summary of the method: as §3
Micrococcus luteus = test: Antimicrobial activity against Sarcina lutea by broth dilution technique; assay type: functional; summary of the method: as §1
Staphylococcus aureus [5] = test: Antimicrobial activity against Staphylococcus aureus ATCC 25923 by broth dilution technique; assay type: functional; summary of the method: as §1
Enterococcus faecalis = test: Antimicrobial activity against Streptococcus faecalis by broth dilution technique; assay type: functional; summary of the method: as §1
Enterococcus faecium = test: Antimicrobial activity against Streptococcus faecium by broth dilution technique; assay type: functional; summary of the method: as §1
Saccharomyces cerevisiae = test: Antimicrobial activity against Saccharomyces cerevisiae ATCC 9763 upto 100 ug/ml by broth dilution technique; assay type: functional, organism-based; summary of the method: as §3
Bacillus thuringiensis = test: Antimicrobial activity against Bacillus thuringiensis var. kurstaki BGSC 4D1 by broth dilution technique; assay type: functional; conditions: serovar kurstaki; summary of the method: as §1

| Compound | Activity (Escherichia coli) | MIC (Haemophilus influenzae) [µg/mL] | MIC (Priestia megaterium) [µg/mL] | MIC [1] [µg/mL] | MIC (Bacillus subtilis) [µg/mL] | MIC (Streptococcus agalactiae) [µg/mL] | MIC [2] [µg/mL] | MIC (Streptococcus pyogenes) [µg/mL] | Activity (Candida tropicalis) | MIC (Staphylococcus aureus [3]) [µg/mL] | MIC [4] [µg/mL] | Activity (Aspergillus niger) | MIC (Micrococcus luteus) [µg/mL] | MIC (Staphylococcus aureus [5]) [µg/mL] | MIC (Enterococcus faecalis) [µg/mL] | MIC (Enterococcus faecium) [µg/mL] | Activity (Saccharomyces cerevisiae) | MIC (Bacillus thuringiensis) [µg/mL] |
| --- | --- | --- | --- | --- | --- | --- | --- | --- | --- | --- | --- | --- | --- | --- | --- | --- | --- | --- |
| O=C1N/C(=N\c2nccs2)S/C1=C\c1ccccc1[N+](=O)[O-] | inactive | 0.7 (≈ 2.11 µM) | 3 (≈ 9.03 µM) | 25 (≈ 75.2 µM) | 6 (≈ 18.1 µM) | 12 (≈ 36.1 µM) | 12 (≈ 36.1 µM) | 25 (≈ 75.2 µM) | inactive | 3 (≈ 9.03 µM) | 12 (≈ 36.1 µM) | inactive | 12 (≈ 36.1 µM) | 6 (≈ 18.1 µM) | 50 (≈ 150 µM) | 25 (≈ 75.2 µM) | inactive | 6 (≈ 18.1 µM) |
| O=C1N/C(=N\c2nc3ccccc3s2)S/C1=C\c1ccc(Cl)cc1 | inactive | > 100 | 12 (≈ 32.3 µM) | 12 (≈ 32.3 µM) | 12 (≈ 32.3 µM) | > 100 | 12 (≈ 32.3 µM) | > 100 | inactive | > 100 | 100 (≈ 269 µM) | inactive | 12 (≈ 32.3 µM) | > 100 | 100 (≈ 269 µM) | > 100 | inactive | 6 (≈ 16.1 µM) |
| COc1ccc(/C=C2\S/C(=N\c3nsc4ccccc34)NC2=O)cc1 | inactive | > 100 |  |  | > 100 |  |  |  | inactive |  |  | inactive |  | > 100 |  |  | inactive |  |
| O=C1N/C(=N/c2nsc3ccccc23)S/C1=C\c1ccccc1[N+](=O)[O-] | inactive | 1.5 (≈ 3.92 µM) | > 100 | > 100 | > 100 | > 100 | > 100 | > 100 | inactive | 50 (≈ 131 µM) | > 100 | inactive | > 100 | 3 (≈ 7.84 µM) | 100 (≈ 261 µM) | > 100 | inactive | 3 (≈ 7.84 µM) |
| COc1cc(/C=C2\S/C(=N\c3nsc4ccccc34)NC2=O)ccc1O | inactive | > 100 |  |  | > 100 |  |  |  | inactive |  |  | inactive |  | > 100 |  |  | inactive |  |
| O=C1N/C(=N/c2nsc3ccccc23)S/C1=C\c1ccc(Cl)cc1 | inactive | > 100 | 0.7 (≈ 1.88 µM) | > 100 | 3 (≈ 8.07 µM) | 50 (≈ 134 µM) | > 100 | > 100 | inactive | > 100 | > 100 | inactive | > 100 | > 100 | > 100 | > 100 | inactive | 6 (≈ 16.1 µM) |
| O=C1CS/C(=N\c2nsc3ccccc23)N1 | inactive | 3 (≈ 12 µM) | 100 (≈ 401 µM) | > 100 | 50 (≈ 201 µM) | > 100 | > 100 | > 100 | inactive | > 100 | > 100 | inactive | > 100 | > 100 | > 100 | > 100 | inactive | > 100 |
| COc1ccc(/C=C2\S/C(=N/c3nccs3)NC2=O)cc1 | inactive | 0.3 (≈ 0.945 µM) | 1.5 (≈ 4.73 µM) | 12 (≈ 37.8 µM) | 1.5 (≈ 4.73 µM) | 3 (≈ 9.45 µM) | 6 (≈ 18.9 µM) | 12 (≈ 37.8 µM) | inactive | 3 (≈ 9.45 µM) | 12 (≈ 37.8 µM) | inactive | 6 (≈ 18.9 µM) | 12 (≈ 37.8 µM) | > 100 | > 100 | inactive | 3 (≈ 9.45 µM) |
| O=C1N/C(=N\c2nc3ccccc3s2)S/C1=C\c1cccc([N+](=O)[O-])c1 | inactive | > 100 | 12 (≈ 31.4 µM) | 6 (≈ 15.7 µM) | 12 (≈ 31.4 µM) | > 100 | 6 (≈ 15.7 µM) | > 100 | inactive | 6 (≈ 15.7 µM) | > 100 | inactive | 6 (≈ 15.7 µM) | 6 (≈ 15.7 µM) | > 100 | > 100 | inactive | 6 (≈ 15.7 µM) |
| O=C1N/C(=N\c2nccs2)S/C1=C\c1ccc([N+](=O)[O-])cc1 | inactive | 0.3 (≈ 0.903 µM) | 0.7 (≈ 2.11 µM) | 6 (≈ 18.1 µM) | 1.5 (≈ 4.51 µM) | 1.5 (≈ 4.51 µM) | 6 (≈ 18.1 µM) | > 100 | inactive | 1.5 (≈ 4.51 µM) | 6 (≈ 18.1 µM) | inactive | 3 (≈ 9.03 µM) | 3 (≈ 9.03 µM) | > 100 | > 100 | inactive | 1.5 (≈ 4.51 µM) |
| O=C1CSC(Nc2nccs2)=N1 | inactive | 1.5 (≈ 7.53 µM) |  |  | 50 (≈ 251 µM) |  |  |  | inactive |  |  | inactive |  | > 100 |  |  | inactive |  |
| O=C1N/C(=N/c2nsc3ccccc23)S/C1=C\c1ccccc1Cl | inactive | > 100 |  |  | > 100 |  |  |  | inactive |  |  | inactive |  | > 100 |  |  | inactive |  |
| O=C1N/C(=N/c2nsc3ccccc23)S/C1=C\c1ccccc1 | inactive | > 100 |  |  | > 100 |  |  |  | inactive |  |  | inactive |  | > 100 |  |  | inactive |  |
| O=C1N/C(=N\c2nc3ccccc3s2)S/C1=C\c1ccccc1[N+](=O)[O-] | inactive | > 100 |  |  | > 100 |  |  |  | inactive |  |  | inactive |  | > 100 |  |  | inactive |  |
